Data from ChEMBL document CHEMBL1177891, “Synthesis and bioassay of pyrrolyl oxazolines and thiazolines” (2010).
Values after ≈ are worked out from the molar mass of the structure shown.

What was measured:
Assay type in all cases: functional
Klebsiella pneumoniae [1] = experiment: Antibacterial activity against Klebsiella pneumoniae at 100 ug/disk after 24 hrs by disk diffusion method; conditions: read-out: IZ
How it was run: (§1)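 Agar disc diffusion on nutrient agar with NCIM bacteria. 6 mm sterile paper discs moistened with compound in DMSO (100 or 200 μg/disc) placed on pre-inoculated plates. Incubated at 37 °C; growth-inhibition zone diameter measured after 24 h. Chloramphenicol control.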

Bacillus subtilis [2] = experiment: Antibacterial activity against Bacillus subtilis at 100 ug/disk after 24 hrs by disk diffusion method; conditions: read-out: IZ; how it was run: as §1
Fusarium solani [3] = experiment: Antifungal activity against Fusarium solani at 200 ug/disk after 48 hrs by disk diffusion method; conditions: read-out: IZ
How it was run: (§2)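 Fungi from NCIM on nutrient agar plates, pre-inoculated. 6 mm paper discs carrying 100 or 200 μg compound in DMSO applied. Plates incubated at 37 °C and inhibition zone diameter measured at 48 h. Ketoconazole control.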

Curvularia lunata [4] = experiment: Antifungal activity against […] lunata at 200 ug/disk after 48 hrs by disk diffusion method; conditions: read-out: IZ; how it was run: as §2
Staphylococcus aureus [5] = experiment: Antibacterial activity against Staphylococcus aureus at 200 ug/disk after 24 hrs by disk diffusion method; conditions: read-out: IZ; how it was run: as §1
Curvularia lunata [6] = experiment: Antifungal activity against Curvularia lunata at 100 ug/disk after 48 hrs by disk diffusion method; conditions: read-out: IZ; how it was run: as §2
[7] = Antioxidant activity assessed as inhibition of nitric oxide production at 100 uM
How it was run: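 Sodium nitroprusside ([…]) in phosphate buffer pH 7.4 incubated with 100 μM compound (dioxane/methanol) at 25 °C for 120 min; solvent-only control. Aliquots mixed 1:1 with Griess reagent (1% sulfanilamide, 0.1% N-naphthylethylenediamine, 2% phosphoric acid). Absorbance at 546 nm, triplicate.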

Aspergillus niger [8] = experiment: Antifungal activity against Aspergillus niger at 100 ug/disk after 48 hrs by disk diffusion method; conditions: read-out: IZ; how it was run: as §2
Aspergillus niger [9] = experiment: Antifungal activity against Aspergillus niger at 200 ug/disk after 48 hrs by disk diffusion method; conditions: read-out: IZ; how it was run: as §2
Proteus vulgaris [10] = experiment: Antibacterial activity against Proteus vulgaris at 200 ug/disk after 24 hrs by disk diffusion method; conditions: read-out: IZ; how it was run: as §1
Klebsiella pneumoniae [11] = experiment: Antibacterial activity against Klebsiella pneumoniae at 200 ug/disk after 24 hrs by disk diffusion method; conditions: read-out: IZ; how it was run: as §1
Staphylococcus aureus [12] = experiment: Antibacterial activity against Staphylococcus aureus at 100 ug/disk after 24 hrs by disk diffusion method; conditions: read-out: IZ; how it was run: as §1
Fusarium solani [13] = experiment: Antifungal activity against Fusarium solani at 100 ug/disk after 48 hrs by disk diffusion method; conditions: read-out: IZ; how it was run: as §2
[14] = test system: Radical scavenging activity; experiment: Antioxidant activity assessed as DPPH radical scavenging activity at 100 uM
How it was run: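 Compound (100 μM) added to 100 μM DPPH in dioxane/ethanol. Kept at ambient temperature 20 min, then absorbance read at 517 nm. Percent DPPH scavenging taken from difference between test and control.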

Proteus vulgaris [15] = experiment: Antibacterial activity against Proteus vulgaris at 100 ug/disk after 24 hrs by disk diffusion method; conditions: read-out: IZ; how it was run: as §1
Bacillus subtilis [16] = experiment: Antibacterial activity against Bacillus subtilis at 200 ug/disk after 24 hrs by disk diffusion method; conditions: read-out: IZ; how it was run: as §1
[17] = Antioxidant activity assessed as increase in reducing power at 100 uM
How it was run: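 Oyaizu method. Compound at 100 μM in methanol mixed with 0.2 M phosphate buffer pH 6.6 and 1% potassium ferricyanide, 50 °C for 20 min. 10% TCA added, then centrifuged 3000 rpm for 10 min. Upper layer mixed with water and 0.1% FeCl3; absorbance read at 700 nm.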

Curvularia lunata [18] = experiment: Antifungal activity against Curvularia lunata after 48 hrs by microdilution susceptibility assay
How it was run: (§3)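 Fungal strains from NCIM. Microdilution: stocks at 800 μg/ml in DMSO, two-fold dilutions 400 down to 6.25 μg/ml, wells inoculated with fungal suspension, incubated 36 °C for 48 h. MIC read as lowest concentration without turbidity. Ketoconazole reference.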

Aspergillus niger [19] = experiment: Antifungal activity against Aspergillus niger after 48 hrs by microdilution susceptibility assay; how it was run: as §3
Fusarium solani [20] = experiment: Antifungal activity against Fusarium solani after 48 hrs by microdilution susceptibility assay; how it was run: as §3
Klebsiella pneumoniae [21] = experiment: Antibacterial activity against Klebsiella pneumoniae after 24 hrs by microdilution susceptibility assay
How it was run: (§4)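 Bacterial strains from NCIM. Broth microdilution: stocks at 800 μg/ml in DMSO, two-fold dilutions 400, 200, 100 ... 6.25 μg/ml, wells inoculated with bacterial suspension, 36 °C for 24 h. MIC = lowest concentration with no turbidity (no visible growth). Chloramphenicol as reference.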

Bacillus subtilis [22] = experiment: Antibacterial activity against Bacillus subtilis after 24 hrs by microdilution susceptibility assay; how it was run: as §4
Proteus vulgaris [23] = experiment: Antibacterial activity against Proteus vulgaris after 24 hrs by microdilution susceptibility assay; how it was run: as §4
Staphylococcus aureus [24] = experiment: Antibacterial activity against Staphylococcus aureus after 24 hrs by microdilution susceptibility assay; how it was run: as §4

| Compound | zone of inhibition at 100 µg/disc (Klebsiella pneumoniae [1]) | zone of inhibition at 100 µg/disc (Bacillus subtilis [2]) | zone of inhibition at 200 µg/disc (Fusarium solani [3]) | zone of inhibition at 200 µg/disc (Curvularia lunata [4]) | zone of inhibition at 200 µg/disc (Staphylococcus aureus [5]) | zone of inhibition at 100 µg/disc (Curvularia lunata [6]) | inhibition [7] | zone of inhibition at 100 µg/disc (Aspergillus niger [8]) | zone of inhibition at 200 µg/disc (Aspergillus niger [9]) | zone of inhibition at 200 µg/disc (Proteus vulgaris [10]) | zone of inhibition at 200 µg/disc (Klebsiella pneumoniae [11]) | zone of inhibition at 100 µg/disc (Staphylococcus aureus [12]) | zone of inhibition at 100 µg/disc (Fusarium solani [13]) | inhibition [14] | zone of inhibition at 100 µg/disc (Proteus vulgaris [15]) | zone of inhibition at 200 µg/disc (Bacillus subtilis [16]) | inhibition [17] | other results |
| --- | --- | --- | --- | --- | --- | --- | --- | --- | --- | --- | --- | --- | --- | --- | --- | --- | --- | --- |
| O=S(=O)(/C=C/S(=O)(=O)c1ccc(Cl)cc1)CC1=NCCS1 | 22 mm | 29 mm | 31 mm | 28 mm | 28 mm | 24 mm | 32.3% | 27 mm | 29 mm | 22 mm | 23 mm | 27 mm | 29 mm | 33.5% | 21 mm | 31 mm | 28.3% | – |
| O=C1O[C@H]([C@@H](O)CO)C(O)=C1O | – | – | – | – | – | – | 96.9% | – | – | – | – | – | – | 95.4% | – | – | – | – |
| O=S(=O)(/C=C/S(=O)(=O)c1ccccc1)CC1=NCCO1 | – | 10 mm | 15 mm | 18 mm | 13 mm | 16 mm | 82.1% | 17 mm | 19 mm | – | – | 11 mm | 14 mm | 83.7% | – | 12 mm | 79.5% | – |
| CC(=O)N1CCN(c2ccc(OCC3COC(Cn4ccnc4)(c4ccc(Cl)cc4Cl)O3)cc2)CC1 (stereo unspecified) [KETOCONAZOLE] | – | – | 42 mm | 44 mm | – | 41 mm | – | 36 mm | 39 mm | – | – | – | 38 mm | – | – | – | – | MIC (Curvularia lunata [18]): 6.25 µg/mL (≈ 11.8 µM); MIC (Aspergillus niger [19]): 6.25 µg/mL (≈ 11.8 µM); MIC (Fusarium solani [20]): 12.5 µg/mL (≈ 23.5 µM) |
| Cc1ccc(S(=O)(=O)c2c[nH]cc2S(=O)(=O)CC2=NCCO2)cc1 | 10 mm | 13 mm | 20 mm | 21 mm | 15 mm | 17 mm | 78.5% | 17 mm | 21 mm | 13 mm | 13 mm | 12 mm | 18 mm | 76.1% | 11 mm | 14 mm | 77.3% | – |
| O=S(=O)(/C=C/S(=O)(=O)c1ccc(Cl)cc1)CC1=NCCO1 | 10 mm | 12 mm | 19 mm | 20 mm | 15 mm | 18 mm | 85.5% | 17 mm | 20 mm | 10 mm | 12 mm | 13 mm | 16 mm | 86.6% | 9 mm | 14 mm | 82.7% | – |
| Cc1ccc(S(=O)(=O)/C=C/S(=O)(=O)CC2=NCCO2)cc1 | – | 9 mm | 17 mm | 19 mm | 13 mm | 18 mm | 74.2% | 14 mm | 16 mm | – | – | 10 mm | 14 mm | 73.9% | – | 11 mm | 73.5% | – |
| O=C(N[C@H](CO)[C@H](O)c1ccc([N+](=O)[O-])cc1)C(Cl)Cl [CHLORAMPHENICOL] | 37 mm | 38 mm | – | – | 41 mm | – | – | – | – | 45 mm | 42 mm | 35 mm | – | – | 42 mm | 44 mm | – | MIC (Klebsiella pneumoniae [21]): 6.25 µg/mL (≈ 19.3 µM); MIC (Bacillus subtilis [22]): 6.25 µg/mL (≈ 19.3 µM); MIC (Proteus vulgaris [23]): 12.5 µg/mL (≈ 38.7 µM); MIC (Staphylococcus aureus [24]): 6.25 µg/mL (≈ 19.3 µM) |
| Cc1ccc(S(=O)(=O)c2c[nH]cc2S(=O)(=O)CC2=NCCS2)cc1 | 20 mm | 22 mm | 31 mm | 32 mm | 26 mm | 28 mm | 23.7% | 31 mm | 35 mm | 19 mm | 21 mm | 23 mm | 29 mm | 23.2% | 17 mm | 24 mm | 22.9% | – |
| Cc1cc(C(C)(C)C)c(O)c(C(C)(C)C)c1 | – | – | – | – | – | – | – | – | – | – | – | – | – | – | – | – | 92.3% | – |
| Cc1ccc(S(=O)(=O)/C=C/S(=O)(=O)CC2=NCCS2)cc1 | 17 mm | 19 mm | 25 mm | 24 mm | 23 mm | 21 mm | 21.7% | 20 mm | 23 mm | 18 mm | 20 mm | 20 mm | 22 mm | 22.2% | 15 mm | 21 mm | 21.2% | – |
| O=S(=O)(CC1=NCCO1)c1c[nH]cc1S(=O)(=O)c1ccccc1 | 14 mm | 16 mm | 22 mm | 23 mm | 19 mm | 19 mm | 87.7% | 20 mm | 22 mm | 15 mm | 17 mm | 15 mm | 18 mm | 88.3% | 13 mm | 18 mm | 86.8% | – |
| O=S(=O)(CC1=NCCO1)c1c[nH]cc1S(=O)(=O)c1ccc(Cl)cc1 | 15 mm | 16 mm | 23 mm | 23 mm | 19 mm | 20 mm | 92.1% | 21 mm | 22 mm | 14 mm | 17 mm | 17 mm | 21 mm | 91.5% | 12 mm | 19 mm | 89.4% | – |
| O=S(=O)(/C=C/S(=O)(=O)c1ccccc1)CC1=NCCS1 | 19 mm | 22 mm | 29 mm | 26 mm | 24 mm | 24 mm | 30.4% | 26 mm | 28 mm | 18 mm | 21 mm | 21 mm | 26 mm | 29.3% | 17 mm | 23 mm | 29.3% | – |
